{
  "source": "paper PMC5524211",
  "about": "(Nuclear medicine and biology, 2017)",
  "key": {"ATR [1]": {"target": "ATR (Homo sapiens, UniProt Q13535)", "sequence (Q13535 whole entry)": "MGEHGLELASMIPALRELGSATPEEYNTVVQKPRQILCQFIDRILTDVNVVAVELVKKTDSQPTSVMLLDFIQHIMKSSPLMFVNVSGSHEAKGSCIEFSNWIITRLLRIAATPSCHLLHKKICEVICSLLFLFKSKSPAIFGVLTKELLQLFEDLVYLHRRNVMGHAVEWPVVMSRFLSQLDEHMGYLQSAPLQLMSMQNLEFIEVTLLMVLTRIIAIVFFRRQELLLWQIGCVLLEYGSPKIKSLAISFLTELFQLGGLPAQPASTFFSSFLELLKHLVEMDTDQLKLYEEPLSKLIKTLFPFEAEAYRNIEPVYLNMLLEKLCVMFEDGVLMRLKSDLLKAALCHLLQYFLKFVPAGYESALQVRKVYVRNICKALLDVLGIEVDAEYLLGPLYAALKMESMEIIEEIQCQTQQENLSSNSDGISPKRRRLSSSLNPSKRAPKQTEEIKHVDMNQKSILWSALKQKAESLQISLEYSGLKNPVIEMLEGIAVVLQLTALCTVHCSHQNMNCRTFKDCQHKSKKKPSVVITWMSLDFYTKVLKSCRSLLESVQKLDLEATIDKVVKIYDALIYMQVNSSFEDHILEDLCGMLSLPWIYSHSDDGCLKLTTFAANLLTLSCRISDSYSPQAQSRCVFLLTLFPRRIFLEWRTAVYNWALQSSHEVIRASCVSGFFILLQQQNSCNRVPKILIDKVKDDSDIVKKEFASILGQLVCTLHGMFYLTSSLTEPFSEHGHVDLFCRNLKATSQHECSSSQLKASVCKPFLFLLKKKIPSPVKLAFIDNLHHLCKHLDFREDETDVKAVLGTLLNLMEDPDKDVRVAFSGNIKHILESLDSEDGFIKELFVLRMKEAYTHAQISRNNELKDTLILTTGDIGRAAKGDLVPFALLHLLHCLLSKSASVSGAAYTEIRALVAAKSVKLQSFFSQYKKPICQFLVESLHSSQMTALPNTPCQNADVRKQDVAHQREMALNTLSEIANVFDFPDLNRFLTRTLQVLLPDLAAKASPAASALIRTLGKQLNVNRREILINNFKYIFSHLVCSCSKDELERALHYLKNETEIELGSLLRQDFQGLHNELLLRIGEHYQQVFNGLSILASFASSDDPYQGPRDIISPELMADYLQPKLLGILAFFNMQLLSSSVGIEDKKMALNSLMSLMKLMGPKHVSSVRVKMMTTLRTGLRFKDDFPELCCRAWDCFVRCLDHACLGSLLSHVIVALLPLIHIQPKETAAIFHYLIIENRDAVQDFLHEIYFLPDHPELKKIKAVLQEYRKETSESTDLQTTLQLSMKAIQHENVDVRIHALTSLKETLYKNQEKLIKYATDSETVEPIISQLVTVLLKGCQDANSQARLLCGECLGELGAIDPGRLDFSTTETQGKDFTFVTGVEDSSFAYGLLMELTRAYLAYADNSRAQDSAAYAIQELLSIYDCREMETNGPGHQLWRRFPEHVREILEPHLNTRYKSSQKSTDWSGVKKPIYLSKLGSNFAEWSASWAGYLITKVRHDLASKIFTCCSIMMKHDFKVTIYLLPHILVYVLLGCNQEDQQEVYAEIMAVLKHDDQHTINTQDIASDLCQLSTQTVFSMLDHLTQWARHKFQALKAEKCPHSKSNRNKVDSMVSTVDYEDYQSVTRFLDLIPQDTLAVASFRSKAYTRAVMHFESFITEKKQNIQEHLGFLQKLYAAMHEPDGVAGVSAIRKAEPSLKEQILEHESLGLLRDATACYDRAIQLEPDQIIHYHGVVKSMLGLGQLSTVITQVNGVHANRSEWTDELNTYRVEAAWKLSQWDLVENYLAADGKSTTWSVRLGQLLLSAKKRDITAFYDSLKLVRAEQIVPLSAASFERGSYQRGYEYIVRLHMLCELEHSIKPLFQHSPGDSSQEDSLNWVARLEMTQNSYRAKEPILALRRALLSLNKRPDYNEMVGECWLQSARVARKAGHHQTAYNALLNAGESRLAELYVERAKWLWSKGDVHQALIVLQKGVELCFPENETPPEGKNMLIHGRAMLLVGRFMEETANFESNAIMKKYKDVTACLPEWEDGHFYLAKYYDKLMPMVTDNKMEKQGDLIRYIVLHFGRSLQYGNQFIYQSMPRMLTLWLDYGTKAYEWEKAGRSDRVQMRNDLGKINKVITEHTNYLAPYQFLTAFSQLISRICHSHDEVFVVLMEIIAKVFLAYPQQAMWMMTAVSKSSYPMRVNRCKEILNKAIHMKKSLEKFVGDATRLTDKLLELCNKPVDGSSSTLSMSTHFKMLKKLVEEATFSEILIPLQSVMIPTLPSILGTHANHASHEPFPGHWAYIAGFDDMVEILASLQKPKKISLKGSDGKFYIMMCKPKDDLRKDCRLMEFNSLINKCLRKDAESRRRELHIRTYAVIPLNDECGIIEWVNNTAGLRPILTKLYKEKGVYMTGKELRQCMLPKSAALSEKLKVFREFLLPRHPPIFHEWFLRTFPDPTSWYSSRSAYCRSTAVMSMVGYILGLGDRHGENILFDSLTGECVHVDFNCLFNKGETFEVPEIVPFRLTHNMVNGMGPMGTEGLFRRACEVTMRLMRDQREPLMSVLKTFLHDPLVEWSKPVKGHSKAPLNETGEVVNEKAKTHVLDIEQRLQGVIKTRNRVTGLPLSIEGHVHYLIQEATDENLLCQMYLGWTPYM", "sequence (Q8WXE1 whole entry partner)": "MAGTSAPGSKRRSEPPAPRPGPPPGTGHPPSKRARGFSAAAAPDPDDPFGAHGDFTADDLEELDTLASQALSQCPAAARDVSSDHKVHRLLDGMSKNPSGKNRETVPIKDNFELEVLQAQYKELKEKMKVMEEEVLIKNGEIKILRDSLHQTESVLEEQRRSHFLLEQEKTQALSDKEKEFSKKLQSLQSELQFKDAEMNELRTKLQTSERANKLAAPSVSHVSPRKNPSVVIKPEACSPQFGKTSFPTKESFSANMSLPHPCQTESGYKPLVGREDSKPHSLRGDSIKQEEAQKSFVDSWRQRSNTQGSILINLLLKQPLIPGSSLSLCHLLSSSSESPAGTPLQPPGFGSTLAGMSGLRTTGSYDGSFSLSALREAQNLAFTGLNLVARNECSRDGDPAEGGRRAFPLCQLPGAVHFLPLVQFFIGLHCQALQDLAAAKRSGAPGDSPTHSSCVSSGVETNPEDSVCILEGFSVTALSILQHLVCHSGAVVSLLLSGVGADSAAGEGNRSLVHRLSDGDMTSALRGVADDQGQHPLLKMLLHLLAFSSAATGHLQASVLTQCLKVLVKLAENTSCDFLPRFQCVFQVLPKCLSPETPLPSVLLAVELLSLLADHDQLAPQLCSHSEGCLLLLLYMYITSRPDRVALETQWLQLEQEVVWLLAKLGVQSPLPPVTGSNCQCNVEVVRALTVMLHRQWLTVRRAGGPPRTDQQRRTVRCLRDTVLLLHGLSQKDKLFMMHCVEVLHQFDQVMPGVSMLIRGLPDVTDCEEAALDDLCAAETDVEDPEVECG", "experiment": "Competitive displacement assay of [18F]-ATRi by Ve-821 in U251 MG cells", "assay_type": "cell-based", "summary_of_the_method": "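U251 MG cells were grown in MEM with 10% heat-inactivated FBS and penicillin/streptomycin, then seeded at 10^5 cells 24 h before the assay. The 18F-labelled test tracer (final 0.667 nM) was co-incubated with unlabelled competitor (0–1333 nM) for 1 h at 37 °C. Cells were PBS-washed twice, lysed with 1 N NaOH, and bound 18F was γ-counted. Percent bound was run in triplicate and fitted against competitor concentration.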"}, "ATR [2]": {"tested_on": "ATR", "conditions": "cited from earlier work"}, "U251 MG cells": {"tested_on": "U251 MG cells", "experiment": "In vitro cell uptake", "assay_type": "cell-based, human", "summary_of_the_method": "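U251 MG cells were plated at 0.5 million/well the day before, PBS-washed twice, then incubated with 18F-labelled test tracer (6 μCi/well) in MEM at 37 °C for 0–240 min. For blocking, a 100-fold excess of unlabelled ATR inhibitor was co-incubated. At each time point, cells were PBS-washed twice and lysed in 1 M NaOH (10 min, 37 °C), and lysate activity was γ-counted.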"}, "[3]": {"conditions": "4 h post injection, healthy athymic nude mice, i.v."}, "[4]": {"conditions": "1-octanol / 25 mM phosphate buffered saline pH 7.4"}, "[5]": {"experiment": "Chemical Hydrophobicity Index", "assay_type": "physicochemical", "conditions": "from HPLC retention time", "summary_of_the_method": "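Reverse-phase HPLC retention times were measured for a set of standards with known CHI to build a standard curve. The CHI of the non-radioactive (19F) test compound was calculated from its retention time on that curve.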"}, "Plasma protein binding": {"experiment": "Plasma protein binding", "assay_type": "in vitro ADME", "conditions": "serum", "summary_of_the_method": "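Equilibrium dialysis: 500 μM non-radioactive test compound in serum against PBS, 4 h at 37 °C on an orbital shaker at 100 rpm. Samples from both chambers were protein-precipitated (90/10 acetonitrile/water, 0.1% formic acid) and analysed by HPLC with peak integration. % bound = [1 − (buffer conc./plasma conc.)]×100, reported as mean ± SD.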"}, "[6]": {"conditions": "blocked with 100-fold excess Ve-821 pre-injected 30 min before, 120 min p.i."}},
  "data": [
    {"smiles": "CS(=O)(=O)c1ccc(-c2cnc(N)c(C(=O)Nc3ccccc3)n2)cc1", "note": "[Ve-821]", "values": [
      {"measurement": "IC50", "setting": "ATR [1]", "value": 38, "unit": "nM"},
      {"measurement": "IC50", "setting": "ATR [2]", "value": 26, "unit": "nM"}
    ]},
    {"smiles": "CS(=O)(=O)c1ccc(-c2cnc(N)c(C(=O)Nc3ccc([18F])cc3)n2)cc1", "note": "[[^18F]-9, 3-amino-N-(4-[^18F]phenyl)-6-(4-(methylsulfonyl)phenyl)pyrazine-2-carboxamide]", "values": [
      {"measurement": "cell uptake, blocked", "setting": "U251 MG cells; U251 MG cells blocked with Ve-821 (100-fold excess), co-incubated 240 min", "value": "0.16±0.1", "unit": "%"},
      {"measurement": "cell uptake", "setting": "U251 MG cells; U251 MG cells, 240 min incubation with [18F]-ATRi only", "value": "3.5 ± 0.1", "unit": "%"},
      {"measurement": "ex vivo blood stability (tracer stable)", "setting": "[3]", "value": "greater than 97%"},
      {"measurement": "clearance from bloodstream (fast phase)", "setting": "2-phase decay curve, healthy mice, i.v.", "value": "< 10", "unit": "min"},
      {"measurement": "weighted blood half-life", "setting": "single bolus intravenous injection via tail vein, nude mice, two-phase decay fit", "value": 6.2, "unit": "min"},
      {"measurement": "LogPO/W", "setting": "[4]", "value": 1.6},
      {"measurement": "tumor-to-brain ratio", "setting": "U251 MG xenograft; U251 MG xenograft mice", "value": "> 15"},
      {"measurement": "kidney uptake", "setting": "U251 MG xenograft; biodistribution, 120 min p.i.", "value": "3.51 ± 0.23", "unit": "%ID/g"},
      {"measurement": "liver uptake", "setting": "U251 MG xenograft; biodistribution, 120 min p.i.", "value": "3.68± 1.39", "unit": "%ID/g"},
      {"measurement": "blood uptake, blocked", "setting": "U251 MG xenograft; [6]", "value": "0.84 ± 0.3", "unit": "%ID/g"},
      {"measurement": "tumor uptake, blocked", "setting": "U251 MG xenograft; [6]", "value": "0.46 ± 0.12", "unit": "%ID/g"},
      {"measurement": "blood uptake", "setting": "U251 MG xenograft; unblocked, 120 min p.i., i.v.", "value": "1.85 ± 0.47", "unit": "%ID/g"}
    ]},
    {"smiles": "CS(=O)(=O)c1ccc(-c2cnc(N)c(C(=O)Nc3ccc(F)cc3)n2)cc1", "note": "[compound 5, 3-amino-N-(4-fluorophenyl)-6-(4-(methylsulfonyl)-phenyl)pyrazine-2-carboxamide]", "values": [
      {"measurement": "CHI value", "setting": "[5]", "value": 76.8},
      {"measurement": "fraction unbound at 4 h, 500 μM", "setting": "Plasma protein binding", "value": "~0.1"}
    ]}
  ]
}
